Source: ChEMBL document CHEMBL1275449, “Potent in vitro antifungal activities of naturally occurring acetylenic acids” (Antimicrob Agents Chemother, 2008)
≈ marks a conversion by molar mass, not a printed value. Calls of active or inactive are those of the source. The rule behind the calls is not given here.

Tests used:
Trichophyton rubrum [1] = assay: Antifungal activity against Trichophyton rubrum ATCC 10218 by CLSI method; assay type: functional, organism-based
Outline: (§1)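 Growth scraped from 1- to 6-week-old potato dextrose slants and filtered through Miracloth. Diluted in 5% Alamar blue-RPMI 1640 (MOPS pH 7.0) to 2.7 × 10⁴ CFU/ml. Eleven twofold dilutions in duplicate. Fluorescence at 544 nm excitation/590 nm emission read before and after 35°C, 5 days. IC50 fitted from percent growth. MIC taken as no detectable growth; MFC from clear or blue wells plated on PD agar.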

Trichophyton rubrum [2] = assay: Antifungal activity against Trichophyton rubrum ATCC MYA-4438 by CLSI method; assay type: functional, organism-based; outline: as §1
[3] = system: Trichophyton mentagrophytes; assay: Antifungal activity against Trichophyton mentagrophytes ATCC 9533 by CLSI method; assay type: functional, organism-based; outline: as §1
[4] = system: Trichophyton mentagrophytes; assay: Antifungal activity against Trichophyton mentagrophytes ATCC MYA-4439 by CLSI method; assay type: functional, organism-based; outline: as §1
Cryptococcus neoformans [5] = assay: Antifungal activity against Cryptococcus neoformans ATCC 66031 after 72 hrs by CLSI method; assay type: functional, organism-based; details: ATCC 66031, 72 h
Outline: (§2)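 SD broth replaced RPMI because growth in RPMI was poor; other CLSI conditions were kept. Inoculum was 1.5 × 10³ CFU/ml from colonies on SD agar, checked by plating. Twofold serial dilutions (11 concentrations) in 20% DMSO-saline were tested in duplicate. OD530 was read before and after incubation at 35°C for 72 h. Percent growth gave IC50; the MIC is the lowest concentration with no detectable growth.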

Candida tropicalis [6] = assay: Antifungal activity against Candida tropicalis ATCC 750 after 48 hrs by CLSI method; assay type: functional, organism-based; details: ATCC 750, 48 h
Outline: (§3)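 Yeast suspensions made from 3-5 colonies off 24-72 h SD agar plates in saline. They were diluted by OD630 standard curve in RPMI 1640 (0.2% dextrose, 0.03% glutamine, 0.165 M MOPS, pH 7.0) to 1.5 × 10³ CFU/ml. Twofold dilutions (11 concentrations, 20% DMSO-saline) run in duplicate. OD530 read before and after 35°C, 48 h. Line values are top test concentrations; no-growth endpoints give MIC/MFC.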

Pichia kudriavzevii = assay: Antifungal activity against Candida krusei ATCC 6258 after 48 hrs by CLSI method; assay type: functional, organism-based; details: ATCC 6258, 48 h
Outline: (§4)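 Candida inocula came from 24–72-h SD agar colonies suspended in saline. They were diluted by OD630 standard curve into RPMI 1640 (0.2% dextrose, 0.03% glutamine, 0.165 M MOPS, pH 7.0) to 1.5 × 10³ CFU/ml. Compounds were run as 11 twofold dilutions in 20% DMSO-saline, in duplicate, at 35°C for 48 h, with OD530 read before and after. Percent growth at the top concentration, IC50, MIC, and MFC (SD agar plating) were derived.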

Candida albicans [7] = assay: Antifungal activity against Fluconazole resistant Candida albicans clinical isolate 17 after 48 hrs by CLSI method; assay type: functional, organism-based
Outline: (§5)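 CLSI broth microdilution. Colonies from 24–72 h SD agar suspended in saline and sized by OD630 standard curve. Inoculum 1.5 × 10³ CFU/ml (final) in RPMI 1640 (0.2% dextrose, 0.03% glutamine, 0.165 M MOPS, pH 7.0). Twofold dilutions (11 levels) from 20% DMSO-saline, in duplicate. 35°C for 48 h, OD530 read before and after. IC50 fitted from % growth. MIC: no detectable growth. MFC: subculture onto SD agar.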

Candida albicans [8] = assay: Antifungal activity against Fluconazole resistant Candida albicans clinical isolate 1 after 48 hrs by CLSI method; assay type: functional, organism-based; outline: as §5
Candida albicans [9] = assay: Antifungal activity against Candida albicans ATCC 200955 after 48 hrs by CLSI method; assay type: functional, organism-based; details: ATCC 200955, 48 h; outline: as §5
Candida albicans [10] = assay: Antifungal activity against Candida albicans ATCC 90028 after 48 hrs by CLSI method; assay type: functional, organism-based; details: ATCC 90028, 48 h; outline: as §5
Candida albicans [11] = assay: Antifungal activity against Candida albicans ATCC 60193 at 178.3 uM after 48 hrs by CLSI method; assay type: functional, organism-based; outline: as §4
Candida albicans [12] = assay: Antifungal activity against Candida albicans ATCC 32354 at 178.3 uM after 48 hrs by CLSI method; assay type: functional, organism-based; outline: as §4
Candida albicans [13] = assay: Antifungal activity against Candida albicans ATCC 200955 at 178.3 uM after 48 hrs by CLSI method; assay type: functional, organism-based; outline: as §4
Candida albicans [14] = assay: Antifungal activity against Fluconazole resistant Candida albicans isolate 1 at 178.3 uM after 48 hrs by CLSI method; assay type: functional, organism-based
Outline: (§6)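 Candida in CLSI broth microdilution. Saline colony suspension set to 1.5 × 10³ CFU/ml (final) in MOPS-buffered RPMI 1640, pH 7.0. Test agent given as twofold serial dilutions in 20% DMSO-saline, duplicate wells. 35°C for 48 h. Growth read as OD530 before and after incubation. Percent inhibition scored at the highest test concentration.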

Candida albicans [15] = assay: Antifungal activity against Fluconazole resistant Candida albicans isolate 17 at 178.3 uM after 48 hrs by CLSI method; assay type: functional, organism-based; outline: as §6
Nakaseomyces glabratus = assay: Antifungal activity against Candida glabrata ATCC 90030 at 178.3 uM after 48 hrs by CLSI method; assay type: functional, organism-based; outline: as §4
Candida parapsilosis [16] = assay: Antifungal activity against Candida parapsilosis ATCC 22019 at 178.3 uM after 48 hrs by CLSI method; assay type: functional, organism-based; outline: as §3
Candida tropicalis [17] = assay: Antifungal activity against Candida tropicalis ATCC 750 at 178.3 uM after 48 hrs by CLSI method; assay type: functional, organism-based; outline: as §3
Candida albicans [18] = assay: Antifungal activity against Candida albicans ATCC 32354 after 48 hrs by CLSI method; assay type: functional, organism-based; details: ATCC 32354, 48 h; outline: as §5
SK-MEL = assay: Cytotoxicity against human SK-MEL cells up to 32 uM by neutral red method; assay type: cell-based
Outline: (§7)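 Neutral red uptake cytotoxicity, top concentration 32 μM.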

KB = assay: Cytotoxicity against human KB cells up to 32 uM by neutral red method; assay type: cell-based; outline: as §7
BT-549 = assay: Cytotoxicity against human BT549 cells up to 32 uM by neutral red method; assay type: cell-based; outline: as §7
SK-OV-3 = assay: Cytotoxicity against human SKOV3 cells up to 32 uM by neutral red method; assay type: cell-based; outline: as §7
Vero = assay: Cytotoxicity against African green monkey Vero cells up to 32 uM by neutral red method; assay type: cell-based; details: chlorocebus sabaeus; outline: as §7
LLC-PK1 = assay: Cytotoxicity against pig LLC-PK1 cells up to 32 uM by neutral red method; assay type: cell-based, Sus scrofa; outline: as §7
Mus musculus = assay: Toxicity in mouse up to 34 umol/kg/day, ip for 3 days; assay type: organism-based; details: in vivo, 72 h
Candida albicans [19] = assay: Antifungal activity against Candida albicans ATCC 14053 after 48 hrs by CLSI method; assay type: functional, organism-based; details: ATCC 14053, 48 h; outline: as §5
Candida albicans [20] = assay: Antifungal activity against Candida albicans ATCC 60193 after 48 hrs by CLSI method; assay type: functional, organism-based; details: ATCC 60193, 48 h; outline: as §5
Cryptococcus neoformans [21] = assay: Antifungal activity against Cryptococcus neoformans ATCC 90113 at 178.3 uM after 72 hrs by CLSI method; assay type: functional, organism-based; outline: as §2
Cryptococcus neoformans [22] = assay: Antifungal activity against Cryptococcus neoformans ATCC 66031 at 178.3 uM after 72 hrs by CLSI method; assay type: functional, organism-based; outline: as §2
Aspergillus fumigatus [23] = assay: Antifungal activity against Aspergillus fumigatus ATCC 204305 at 178.3 uM after 48 hrs by CLSI method; assay type: functional, organism-based
Aspergillus fumigatus [24] = assay: Antifungal activity against Aspergillus fumigatus ATCC 90906 at 178.3 uM after 48 hrs by CLSI method; assay type: functional, organism-based
Aspergillus flavus = assay: Antifungal activity against Aspergillus flavus ATCC 204304 at 178.3 uM after 48 hrs by CLSI method; assay type: functional, organism-based
Aspergillus niger = assay: Antifungal activity against Aspergillus niger ATCC 16404 at 178.3 uM after 48 hrs by CLSI method; assay type: functional, organism-based
Trichophyton rubrum [25] = assay: Antifungal activity against Trichophyton rubrum ATCC MYA-4438 at 178.3 uM after 5 days by CLSI method; assay type: functional, organism-based
Aspergillus fumigatus [26] = assay: Antifungal activity against Aspergillus fumigatus ATCC 204305 after 48 h by CLSI method; details: ATCC 204305, 48 h
Candida parapsilosis [27] = assay: Antifungal activity against Candida parapsilosis ATCC 22019 after 48 hrs by CLSI method; assay type: functional, organism-based; details: Lodderomyces parapsilosis, ATCC 22019, 48 h; outline: as §3

## CCCCCCCCCCCC#CCCCCC(=O)O [6-OCTADECYNOIC ACID]
Trichophyton rubrum [1]
  IC50: 2700 nM
  MFC: 11.1 µM (≈ 3.11 µg/mL)
  MIC: 5.6 µM (≈ 1.57 µg/mL)
Trichophyton rubrum [2]
  IC50: 1800 nM
  MIC: 5.6 µM (≈ 1.57 µg/mL)
[3]
  IC50: 1.3 µM
  MFC: 2.8 µM (≈ 0.785 µg/mL)
  MIC: 2.1 µM (≈ 0.589 µg/mL)
[4]
  IC50: 1200 nM
  MFC: 2.8 µM (≈ 0.785 µg/mL)
  MIC: 2.8 µM (≈ 0.785 µg/mL)
Cryptococcus neoformans [5]
  IC50: 1400 nM
Candida tropicalis [6]
  IC50: 6.3 µM
  MIC: 111 µM (≈ 31.2 µg/mL)
Pichia kudriavzevii
  IC50: 3.4 µM
  MIC: 5.6 µM (≈ 1.57 µg/mL)
Candida albicans [7]
  IC50: 3.6 µM
  MIC: 16.7 µM (≈ 4.68 µg/mL)
Candida albicans [8]
  IC50: 4200 nM
  MIC: 13.9 µM (≈ 3.9 µg/mL)
Candida albicans [9]
  IC50: 1900 nM
  MIC: 11.1 µM (≈ 3.11 µg/mL)
Candida albicans [10]
  IC50: 2000 nM
  MFC: 11.1 µM (≈ 3.11 µg/mL)
  MIC: 2.8 µM (≈ 0.785 µg/mL)
Candida albicans [11]
  Activity: inactive
Candida albicans [12]
  Activity: inactive
Candida albicans [13]
  Activity: inactive
Candida albicans [14]
  Activity: inactive
Candida albicans [15]
  Activity: inactive
Nakaseomyces glabratus
  Activity: inactive
Candida parapsilosis [16]
  Activity: inactive
Candida tropicalis [17]
  Activity: inactive
Candida albicans [18]
  IC50: 4000 nM
  MIC: 27.9 µM (≈ 7.82 µg/mL)
SK-MEL
  Activity: Non-toxic
KB
  Activity: Non-toxic
BT-549
  Activity: Non-toxic
SK-OV-3
  Activity: Non-toxic
Vero
  Activity: Non-toxic
LLC-PK1
  Activity: Non-toxic
Mus musculus
  Activity: Non-toxic
Candida albicans [19]
  IC50: 1000 nM
  MFC: 5.6 µM (≈ 1.57 µg/mL)
  MIC: 2.8 µM (≈ 0.785 µg/mL)
Candida albicans [20]
  IC50: 3000 nM
  MIC: 5.6 µM (≈ 1.57 µg/mL)
Cryptococcus neoformans [21]
  Activity: inactive
Cryptococcus neoformans [22]
  Activity: inactive
Aspergillus fumigatus [23]
  Activity: inactive
Aspergillus fumigatus [24]
  Activity: inactive
Aspergillus flavus
  Activity: inactive
Aspergillus niger
  Activity: inactive
Trichophyton rubrum [25]
  Activity: inactive
Aspergillus fumigatus [26]
  IC50: 18.7 µM
  MIC: 178 µM (≈ 50 µg/mL)

## OC(Cn1cncn1)(Cn1cncn1)c1ccc(F)cc1F [FLUCONAZOLE]
Trichophyton rubrum [1]
  IC50: 1800 nM
  MFC: 163 µM (≈ 50 µg/mL)
  MIC: 1.9 µM (≈ 0.582 µg/mL)
Trichophyton rubrum [2]
  IC50: 2700 nM
  MIC: 6.4 µM (≈ 1.96 µg/mL)
[3]
  IC50: 29.5 µM
  MIC: 61.2 µM (≈ 18.7 µg/mL)
Candida tropicalis [6]
  IC50: 4.3 µM
  MIC: 15.3 µM (≈ 4.69 µg/mL)
Candida parapsilosis [27]
  IC50: 3.4 µM
  MIC: 10.2 µM (≈ 3.12 µg/mL)
Pichia kudriavzevii
  IC50: 126 µM
  MIC: 163 µM (≈ 50 µg/mL)
Candida albicans [7]
  IC50: 163 µM
Candida albicans [8]
  IC50: 800 nM
  MIC: 5.1 µM (≈ 1.56 µg/mL)
Candida albicans [9]
  IC50: 400 nM
  MIC: 1.3 µM (≈ 0.398 µg/mL)
Candida albicans [10]
  IC50: 800 nM
  MIC: 6.4 µM (≈ 1.96 µg/mL)
Candida albicans [18]
  IC50: 800 nM
  MIC: 5.7 µM (≈ 1.75 µg/mL)
Candida albicans [19]
  IC50: 500 nM
  MIC: 1.3 µM (≈ 0.398 µg/mL)
Candida albicans [20]
  IC50: 400 nM
  MIC: 0.6 µM (≈ 0.184 µg/mL)
